Consider one compound from paper PMC4593509 (Medicinal chemistry research : an international journal for …, 2015).

The test system of data set [1] is NCI-H460. As to the kind of experiment: MTT assay, cell viability after 72 h. The format is cell-based, human. The conditions noted are these: Homo sapiens, NCI-H460, 72 h, read-out: IC50 (at day 3). The procedure, abridged:
(§1)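 Cells were kept in RPMI-1640 with 10% FBS at 37 °C and 5% CO₂, grown to confluency, seeded at 5,000–7,000 per well, and incubated 24 h. Medium was replaced with medium holding test compound, diluted from a 1% DMSO/water suspension, in six replicates each in triplicate. After 72 h, MTT in PBS was added for 4 h. Medium was then removed, formazan dissolved in DMSO, and OD read at 540 nm.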
Background: Tetrazolium assays rely on reduction of a dye to a coloured formazan, in cell work by metabolically active cells.

In data set [2] the test system is NCI-H460 cell line. As to the kind of experiment: Annexin V. The format is cell-based, human. The conditions noted are these: H460 cells. The procedure, abridged:
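NCI-H460 cells were seeded at 1×10^5 per well and left to adhere overnight. Test compound or cisplatin (40 µM) was diluted into medium from a 1% DMSO/water solution, and untreated controls got fresh medium, with 2 wells per treatment. After exposure, cells were washed twice in cold PBS and stained with FITC-Annexin V and PI in 1× binding buffer for 15 min at room temperature in the dark. Imaging used fluorescence microscopy at 10× and 20×.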

Data set [3] concerns NCI-H1975. As to the kind of experiment: MTT assay, cell viability after 72 h. The note with it: Homo sapiens, NCI-H1975, 72 h, read-out: IC50 (at day 3). The format is cell-based, human. Put shortly:
as §1

Data set [4] in a line: Water solubility from a filtered saturated solution, by weight. The format is physicochemical. The conditions noted are these: water, thermodynamic from solid.
The subject of data set [5] is HCC827. Put plainly: MTT assay, cell viability after 72 h. The format is cell-based, human. The note with it: Homo sapiens, HCC827, 72 h, read-out: IC50 (at day 3). Put shortly: as §1
In data set [6] the test system is PARP and caspase-3 in NCI-H460 cells. As to the kind of experiment: Western blotting of apoptotic proteins caspase-3 and PARP. It counts as cell-based, human. The note with it: 5 μM. The procedure, abridged:
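Confluent NCI-H460 cells, seeded at 1×10^5 per well in RPMI-1640 with 10% FBS and 1% pen-strep, were serum-starved 24 h, then treated. Cells were lysed in ice-cold Tris pH 7.5/Triton X-100 buffer with protease/phosphatase inhibitors. Equal lysate amounts were run on 4–12% SDS-PAGE and moved to PVDF, then probed with PARP, caspase-3 and GAPDH antibodies (1:1,000, 4 °C overnight) and HRP anti-rabbit (1:5,000). Detection was by ECL, with GAPDH reprobe for normalization and cisplatin lysates as control.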
On the technique in general: Immunoblotting shows a protein as a band on a membrane.

For orientation: IC50 means the point on the concentration scale where inhibition reaches its midpoint. The term solubility denotes the concentration that dissolves in the medium under given conditions. Higher therefore signals much dissolved substance. Take `Clc1c(Cl)[n+](Cc2ccc3ccccc3c2)cn1Cc1ccc2ccccc2c1.[Br-]` [IC23, 4,5-dichloro-1,3-bis (naphthalen-2-ylmethyl)imidazolium bromide]: the 50% inhibitory concentration (IC50) stood at 5 µM in data set [1], 6 µM in data set [3] and 8 µM in data set [5]. In addition, the “stage of apoptosis (Annexin V / PI)” value is recorded as “early stage of apoptosis” in data set [2] (treatment 1 h, IC23 at 40 μM); “latestage apoptotic cells” in data set [2] (treatment 3 h, IC23 at 40 μM); “end stage of apoptosis” in data set [2] (treatment 6 h, IC23 and cisplatin at 40 μM). In data set [4], this compound gave a solubility below 100 µg/mL. In addition, the PARP cleavage entry in data set [6] (H460 cell lysates, 12 h) is on record as “presence of cleaved PARP”. Also, in data set [6] (H460 cell lysates, 12 h), the “levels of procaspase-3” value is “substantial reduction”. In data set [6] (H460 cells, 1 h), the “PARP-1 and procaspase-3 cleavage” value is “little PARP-1 and procaspase-3 cleavage”.
